Source: ChEMBL document CHEMBL2146424, “Synthesis and structure-activity relationship of a novel class of 15-membered macrolide antibiotics known as '11a-azalides'” (2012)
Converted amounts (≈) assume the structure as drawn.

Experiments:
Streptococcus pneumoniae [1] = experiment: Antibacterial activity against erythromycin-susceptible Streptococcus pneumoniae ATCC 49619 by broth microdilution method; format: functional
Procedure, shortened: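 MIC read by broth microdilution following CLSI guidelines for S. pneumoniae; clarithromycin run alongside as comparator in all assays.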

Streptococcus pneumoniae [2] = experiment: Antibacterial activity against MLSB-resistant Streptococcus pneumoniae 205 by broth microdilution method; format: functional
Procedure, shortened: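 MIC measured by broth microdilution following CLSI guidelines for S. pneumoniae; erythromycin-susceptible and erythromycin-resistant pneumococcal strains tested, with clarithromycin as comparator in every run.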

Structure (SMILES) | MIC (Streptococcus pneumoniae [1]) [µg/mL] | MIC (Streptococcus pneumoniae [2]) [µg/mL]
CO[C@]1(C)C[C@@H](C)[C@H](O)[C@H](C)CN(C)C[C@H](COc2ccc(-c3ccccn3)cc2)OC(=O)[C@H](C)[C@@H](O[C@H]2C[C@@](C)(OC)[C@@H](O)[C@H](C)O2)[C@H](C)[C@H]1O[C@@H]1O[C@H](C)C[C@H](N(C)C)[C@H]1O | 0.25 (≈ 0.281 µM) | 16 (≈ 18 µM)
CO[C@]1(C)C[C@@H](C)C(=O)[C@H](C)CN(C)CCOC(=O)[C@H](C)[C@@H](O[C@H]2C[C@@](C)(OC)[C@@H](O)[C@H](C)O2)[C@H](C)[C@H]1O[C@@H]1O[C@H](C)C[C@H](N(C)C)[C@H]1O | 32 (≈ 45.5 µM) | > 128
CCN(CC)C[C@H]1COC(=O)[C@H](C)[C@@H](O[C@H]2C[C@@](C)(OC)[C@@H](O)[C@H](C)O2)[C@H](C)[C@@H](O[C@@H]2O[C@H](C)C[C@H](N(C)C)[C@H]2O)[C@](C)(OC)C[C@@H](C)[C@H](O)[C@H](C)CN1C | 128 (≈ 162 µM) | > 128
CO[C@]1(C)C[C@@H](C)[C@H](O)[C@H](C)CN(C)C[C@H](COc2ccc(-c3cccnc3)cc2)OC(=O)[C@H](C)[C@@H](O[C@H]2C[C@@](C)(OC)[C@@H](O)[C@H](C)O2)[C@H](C)[C@H]1O[C@@H]1O[C@H](C)C[C@H](N(C)C)[C@H]1O | 0.5 (≈ 0.563 µM) | 64 (≈ 72.1 µM)
CO[C@]1(C)C[C@@H](C)[C@H](O)[C@H](C)CN(C)C[C@H](COCc2ccccc2)OC(=O)[C@H](C)[C@@H](O[C@H]2C[C@@](C)(OC)[C@@H](O)[C@H](C)O2)[C@H](C)[C@H]1O[C@@H]1O[C@H](C)C[C@H](N(C)C)[C@H]1O | 0.06 (≈ 0.0727 µM) | 128 (≈ 155 µM)
CO[C@]1(C)C[C@@H](C)[C@H](O)[C@H](C)CN(C)C[C@H](COc2ccc(-c3ccccc3)cc2)OC(=O)[C@H](C)[C@@H](O[C@H]2C[C@@](C)(OC)[C@@H](O)[C@H](C)O2)[C@H](C)[C@H]1O[C@@H]1O[C@H](C)C[C@H](N(C)C)[C@H]1O | 1 (≈ 1.13 µM) | 8 (≈ 9.02 µM)
CO[C@]1(C)C[C@@H](C)[C@H](O)[C@H](C)CN(C)C[C@H](CCOCc2ccccc2)OC(=O)[C@H](C)[C@@H](O[C@H]2C[C@@](C)(OC)[C@@H](O)[C@H](C)O2)[C@H](C)[C@H]1O[C@@H]1O[C@H](C)C[C@H](N(C)C)[C@H]1O | 0.12 (≈ 0.143 µM) | 128 (≈ 153 µM)
CCN(CCNC(=O)O[C@H]1[C@H](C)O[C@@H](O[C@H]2[C@H](C)[C@@H](O[C@@H]3O[C@H](C)C[C@H](N(C)C)[C@H]3O)[C@](C)(O)C[C@@H](C)[C@H](N)[C@H](C)CN(C)C[C@H](COCc3ccccc3)OC(=O)[C@@H]2C)C[C@@]1(C)OC)[C@@H](C)c1ccccc1OC | 0.12 (≈ 0.113 µM) | 0.25 (≈ 0.236 µM)
CO[C@]1(C)C[C@@H](C)[C@H](O)[C@H](C)CN(C)CCOC(=O)[C@H](C)[C@@H](O[C@H]2C[C@@](C)(OC)[C@@H](O)[C@H](C)O2)[C@H](C)[C@H]1O[C@@H]1O[C@H](C)C[C@H](N(C)C)[C@H]1O | 2 (≈ 2.84 µM) | > 128
CO[C@]1(C)C[C@H](O[C@H]2[C@H](C)[C@@H](O[C@@H]3O[C@H](C)C[C@H](N(C)C)[C@H]3O)[C@](C)(O)C[C@@H](C)[C@H](N)[C@H](C)CN(C)CCOC(=O)[C@@H]2C)O[C@@H](C)[C@@H]1O | 2 (≈ 2.9 µM) | > 128
CO[C@]1(C)C[C@@H](C)[C@H](O)[C@H](C)CN(C)C[C@@H](COCc2ccccc2)OC(=O)[C@H](C)[C@@H](O[C@H]2C[C@@](C)(OC)[C@@H](O)[C@H](C)O2)[C@H](C)[C@H]1O[C@@H]1O[C@H](C)C[C@H](N(C)C)[C@H]1O | 1 (≈ 1.21 µM) | 64 (≈ 77.6 µM)
CO[C@]1(C)C[C@H](O[C@H]2[C@H](C)[C@@H](O[C@@H]3O[C@H](C)C[C@H](N(C)C)[C@H]3O)[C@](C)(O)C[C@@H](C)[C@H](N)[C@H](C)CN(C)C[C@H](COCc3ccccc3)OC(=O)[C@@H]2C)O[C@@H](C)[C@@H]1O | 0.12 (≈ 0.148 µM) | > 128
CO[C@]1(C)C[C@@H](C)[C@H](O)[C@H](C)CN(C)[C@@H](CN)COC(=O)[C@H](C)[C@@H](O[C@H]2C[C@@](C)(OC)[C@@H](O)[C@H](C)O2)[C@H](C)[C@H]1O[C@@H]1O[C@H](C)C[C@H](N(C)C)[C@H]1O | 64 (≈ 87.2 µM) | > 128
CC[C@H]1OC(=O)[C@H](C)C(=O)[C@H](C)[C@@H](O[C@@H]2O[C@H](C)C[C@H](N(C)C)[C@H]2O)[C@](C)(OC)C[C@@H](C)C(=O)[C@H](C)[C@H]2N(CCCCn3cnc(-c4cccnc4)c3)C(=O)O[C@]12C [TELITHROMYCIN] | 4 (≈ 4.93 µM) | > 128
CO[C@]1(C)C[C@@H](C)[C@H](O)[C@H](C)CN(C)C[C@H](COc2cccc(-c3ccccc3)c2)OC(=O)[C@H](C)[C@@H](O[C@H]2C[C@@](C)(OC)[C@@H](O)[C@H](C)O2)[C@H](C)[C@H]1O[C@@H]1O[C@H](C)C[C@H](N(C)C)[C@H]1O | 1 (≈ 1.13 µM) | 16 (≈ 18 µM)
CO[C@]1(C)C[C@@H](C)[C@H](O)[C@H](C)CN(C)CCOC(=O)C(C)C(=O)[C@H](C)[C@H]1O[C@@H]1O[C@H](C)C[C@H](N(C)C)[C@H]1O (mixture of isomers) | > 128 | > 128
CO[C@]1(C)C[C@@H](C)[C@H](O)[C@H](C)CN(C)[C@H](COCc2ccccc2)COC(=O)[C@H](C)[C@@H](O[C@H]2C[C@@](C)(OC)[C@@H](O)[C@H](C)O2)[C@H](C)[C@H]1O[C@@H]1O[C@H](C)C[C@H](N(C)C)[C@H]1O | 4 (≈ 4.85 µM) | 64 (≈ 77.6 µM)
CC[C@H]1OC(=O)[C@H](C)[C@@H](O[C@H]2C[C@@](C)(OC)[C@@H](O)[C@H](C)O2)[C@H](C)[C@@H](O[C@@H]2O[C@H](C)C[C@H](N(C)C)[C@H]2O)[C@](C)(OC)C[C@@H](C)C(=O)[C@H](C)[C@@H](O)[C@]1(C)O [CLARITHROMYCIN] | 0.03 (≈ 0.0401 µM) | > 128
CO[C@]1(C)C[C@@H](C)[C@H](O)[C@H](C)CN(C)[C@@H](CCOCc2ccccc2)COC(=O)[C@H](C)[C@@H](O[C@H]2C[C@@](C)(OC)[C@@H](O)[C@H](C)O2)[C@H](C)[C@H]1O[C@@H]1O[C@H](C)C[C@H](N(C)C)[C@H]1O | 1 (≈ 1.19 µM) | 64 (≈ 76.3 µM)
CCN(CCNC(=O)O[C@H]1[C@H](C)O[C@@H](O[C@H]2[C@H](C)[C@@H](O[C@@H]3O[C@H](C)C[C@H](N(C)C)[C@H]3O)[C@](C)(O)C[C@@H](C)[C@H](N)[C@H](C)CN(C)CCOC(=O)[C@@H]2C)C[C@@]1(C)OC)[C@@H](C)c1ccccc1OC | 0.12 (≈ 0.128 µM) | 0.5 (≈ 0.533 µM)
CO[C@]1(C)C[C@@H](C)[C@H](O)[C@H](C)CN(C)[C@@H](COCc2ccccc2)COC(=O)[C@H](C)[C@@H](O[C@H]2C[C@@](C)(OC)[C@@H](O)[C@H](C)O2)[C@H](C)[C@H]1O[C@@H]1O[C@H](C)C[C@H](N(C)C)[C@H]1O | 1 (≈ 1.21 µM) | 64 (≈ 77.6 µM)
CO[C@]1(C)C[C@@H](C)[C@H](O)[C@H](C)CN(C)C[C@H](COc2ccccc2-c2ccccc2)OC(=O)[C@H](C)[C@@H](O[C@H]2C[C@@](C)(OC)[C@@H](O)[C@H](C)O2)[C@H](C)[C@H]1O[C@@H]1O[C@H](C)C[C@H](N(C)C)[C@H]1O | 0.5 (≈ 0.564 µM) | 16 (≈ 18 µM)
CO[C@]1(C)C[C@@H](C)[C@H](O)[C@H](C)CN(C)C[C@H](c2ccccc2)OC(=O)[C@H](C)[C@@H](O[C@H]2C[C@@](C)(OC)[C@@H](O)[C@H](C)O2)[C@H](C)[C@H]1O[C@@H]1O[C@H](C)C[C@H](N(C)C)[C@H]1O | 0.5 (≈ 0.64 µM) | > 128
CO[C@]1(C)C[C@@H](C)[C@H](O)[C@H](C)CN(C)C[C@H](COc2ccccc2)OC(=O)[C@H](C)[C@@H](O[C@H]2C[C@@](C)(OC)[C@@H](O)[C@H](C)O2)[C@H](C)[C@H]1O[C@@H]1O[C@H](C)C[C@H](N(C)C)[C@H]1O | 0.25 (≈ 0.308 µM) | 32 (≈ 39.5 µM)
